# Assay results as given in ChEMBL document CHEMBL1143271, “Synthesis and CB1 cannabinoid receptor affinity of 4-alkoxycarbonyl-1,5-diaryl-1,2,3-triazoles” (Bioorg Med Chem Lett, 2009).
# Target: Cannabinoid receptor 1 (Rattus norvegicus, UniProt P20272)
# Assay: Displacement of [3H]SR141716 from CB1 receptor in rat cerebellum homogenate
# Assay type: tissue-based
# How it was run: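 Competition binding against [3H]SR141716 in rat cerebellum homogenates. Each concentration was run in triplicate, and each experiment was repeated three times. Data were fitted by non-linear regression, and values are mean ± SEM of three experiments.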
# Chain of Cannabinoid receptor 1 (P20272 whole entry): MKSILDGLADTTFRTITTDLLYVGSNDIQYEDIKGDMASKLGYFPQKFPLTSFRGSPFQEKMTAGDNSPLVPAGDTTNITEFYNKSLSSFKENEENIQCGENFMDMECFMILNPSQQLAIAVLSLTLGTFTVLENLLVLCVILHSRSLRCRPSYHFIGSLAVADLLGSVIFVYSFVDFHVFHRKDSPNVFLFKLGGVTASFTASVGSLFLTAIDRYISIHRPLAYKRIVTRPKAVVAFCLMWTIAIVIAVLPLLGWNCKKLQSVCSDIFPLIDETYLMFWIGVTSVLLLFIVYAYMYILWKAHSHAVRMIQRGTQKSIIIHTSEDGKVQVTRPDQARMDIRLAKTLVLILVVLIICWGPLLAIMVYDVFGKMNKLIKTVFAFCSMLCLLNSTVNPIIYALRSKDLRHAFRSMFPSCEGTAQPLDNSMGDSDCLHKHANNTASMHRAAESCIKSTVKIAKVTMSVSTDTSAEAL
row,SMILES,Ki [nM]
1,O=C(NN1CCCCC1)c1nnn(-c2ccc(Cl)cc2Cl)c1-c1ccc(Cl)cc1,590
2,O=C(Oc1ccccc1)c1nnn(-c2ccc(Cl)cc2Cl)c1-c1ccc(Cl)cc1,11
3,O=C(OCc1ccccc1)c1nnn(-c2ccc(Cl)cc2Cl)c1-c1ccc(Cl)cc1,97
4,COC(=O)c1nnn(-c2ccc(Cl)cc2)c1-c1ccc(Cl)cc1,4400
5,CCCOC(=O)c1nnn(-c2ccc(Cl)cc2Cl)c1-c1ccc(Cl)cc1,4.6
6,Clc1ccc(-c2cnnn2-c2ccc(Cl)cc2)cc1,6900
7,Clc1ccc(-c2cnnn2-c2ccc(Cl)cc2Cl)cc1,1420
8,O=C(OC1CCCCC1)c1nnn(-c2ccc(Cl)cc2Cl)c1-c1ccc(Cl)cc1,240
9,CCOC(=O)c1nnn(-c2ccc(Cl)cc2Cl)c1-c1ccc(Cl)cc1,180
10,COC(=O)c1nnn(-c2ccc(Cl)cc2Cl)c1-c1ccc(Cl)cc1,66
